Experimental data: ChEMBL document CHEMBL1133664, “Synthesis and evaluation of hydroxylated polyamine analogues as antiproliferatives” (J Med Chem, 2000)

Columns and labels:
L1210 [1] = assay: Putrescine(PUT) levels in L1210 cells after 48 hr of treatment with the compound at the dose of 200 uMicroM; format: functional, Mus musculus
In short: (§1)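 Log-phase L1210 cells treated 48 h, washed twice in ice-cold incomplete medium, extracted with 0.6 N perchloric acid and freeze-fractured three times. Polyamines are quantified by HPLC. PUT, SPD and SPM are expressed as percent of untreated control.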

L1210 [2] = assay: Putrescine(PUT) levels in L1210 cells after 48 hr of treatment with the compound at the dose of 40 uM; format: functional, Mus musculus; in short: as §1
L1210 [3] = assay: Spermidine(SPD) levels in L1210 cells after 48 hr of treatment with the compound at the dose of 200 uM; format: functional, Mus musculus; in short: as §1
L1210 [4] = assay: Spermidine(SPD) levels in L1210 cells after 48 hr of treatment with the compound at the dose of 40 uM; format: functional, Mus musculus; in short: as §1
L1210 [5] = assay: Spermine(SPM) levels in L1210 cells after 48 hr of treatment with the compound at the dose of 200 uM; format: functional, Mus musculus; in short: as §1
L1210 [6] = assay: Spermine(SPM) levels in L1210 cells after 48 hr of treatment with the compound at the dose of 40 uM; format: functional, Mus musculus; in short: as §1
L1210 [7] = assay: Growth uM after 48 hours; format: functional, cell-based; conditions: Mus musculus, L1210, 48 h
L1210 [8] = assay: Growth uM after 96 hours; format: functional, cell-based; conditions: Mus musculus, L1210, 96 h
L1210 [9] = assay: Ki was estimated by competitive inhibition of [3H]SPD transport by L1210 cells; format: functional, cell-based, Mus musculus
In short: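 L1210 cells incubated 20 min at 37 °C in medium with 1-10 µM [3H]spermidine, alone or with 10, 25 or 50 µM analogue. Cells are then washed with cold medium containing 1 mM SPD, digested in NaOH at 60 °C and counted by scintillation. Ki is taken from substrate-competitive inhibition kinetics; values are means of two or three experiments.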

[10] = target: T1, Ornithine decarboxylase (Mus musculus) (UniProt P00860); assay: Effect of compound on Ornithine decarboxylase (ODC) […] in L1210 cells; format: cell-based
T1 sequence (whole entry): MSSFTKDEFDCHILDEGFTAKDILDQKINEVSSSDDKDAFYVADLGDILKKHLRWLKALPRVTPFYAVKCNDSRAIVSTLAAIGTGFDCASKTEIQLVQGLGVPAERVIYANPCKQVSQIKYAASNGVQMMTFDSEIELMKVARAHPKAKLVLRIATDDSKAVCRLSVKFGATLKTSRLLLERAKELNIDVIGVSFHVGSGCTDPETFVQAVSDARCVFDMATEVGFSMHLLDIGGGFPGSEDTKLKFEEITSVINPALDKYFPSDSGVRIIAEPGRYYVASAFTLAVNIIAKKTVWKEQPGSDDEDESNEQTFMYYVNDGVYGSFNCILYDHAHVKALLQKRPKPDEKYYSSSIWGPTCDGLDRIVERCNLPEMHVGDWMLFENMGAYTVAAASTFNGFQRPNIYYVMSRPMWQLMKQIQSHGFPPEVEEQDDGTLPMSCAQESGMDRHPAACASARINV
In short: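 L1210 cells treated 4 h at 1 µM, with an additional arm at 10 µM for 4 h. ODC activity is expressed as percent of untreated control. Each run includes untreated cells as negative control and a DEHSPM-treated positive control. Values are the mean of at least three experiments.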

L1210 [11] = assay: Effect of compound on Spermidine/Spermine N'-Acetyltransferase(SSAT) in L1210 cells; format: cell-based
In short: (§2)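 L1210 cells treated 48 h at 10 µM, or 2 µM for DENSPM. SSAT is quantified as [14C]-N1-acetylspermidine formed from spermidine and [14C]acetyl-CoA. Values are the mean of at least three experiments.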

[12] = tested on: S-adenosylmethionine decarboxylase (Mus musculus); assay: Effect of compound on S-Adenosyl-methionine decarboxylase in L1210 cells; set-up: unit not given here
L1210 [13] = assay: Putrescine(PUT) levels in L1210 cells after 48 hr of treatment with the compound at the dose of 10 uM; format: functional, Mus musculus; in short: as §1
L1210 [14] = assay: Putrescine(PUT) levels in L1210 cells after 48 hr of treatment with the compound at the dose of 100 MicroM; format: functional, Mus musculus; in short: as §1
L1210 [15] = assay: Spermidine(SPD) levels in L1210 cells after 48 hr of treatment with the compound at the dose of 10 uM; format: functional, Mus musculus; in short: as §1
L1210 [16] = assay: Spermidine(SPD) levels in L1210 cells after 48 hr of treatment with the compound at the dose of 100 uM; format: functional, Mus musculus; in short: as §1
L1210 [17] = assay: Spermine(SPM) levels in L1210 cells after 48 hr of treatment with the compound at the dose of 10 uM; format: functional, Mus musculus; in short: as §1
L1210 [18] = assay: Spermine(SPM) levels in L1210 cells after 48 hr of treatment with the compound at the dose of 100 uM; format: functional, Mus musculus; in short: as §1
L1210 [19] = assay: Growth inhibition of L1210 cells was measured in the presence of nine different concentrations: 0,0.03,0.1,0.3,1,3,10,30, and 100 uM after 48 hours; format: functional, cell-based; conditions: Mus musculus, L1210, 48 h
In short: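 L1210 leukemia cells were kept in log growth in RPMI-1640 with 10% FBS, HEPES-MOPS and 1 mM aminoguanidine at 37 °C under 5% CO2. Cultures at 0.5-1.0 × 10^5 cells/mL were dosed with filtered aqueous compound and counted by Coulter counter at 48 h, then reseeded and counted again at 96 h.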

L1210 [20] = assay: Effect of compound on Spermidine/Spermine N'-Acetyltransferase (SSAT) in L1210 cells; format: cell-based; in short: as §2
L1210 [21] = assay: Putrescine(PUT) levels in L1210 cells after 48 hr of treatment with the compound at the dose of 0.15 uM; format: functional, Mus musculus; in short: as §1
L1210 [22] = assay: Putrescine(PUT) levels in L1210 cells after 48 hr of treatment with the compound at the dose of 0.75 uM; format: functional, Mus musculus; in short: as §1
L1210 [23] = assay: Spermidine(SPD) levels in L1210 cells after 48 hr of treatment with the compound at the dose of 0.15 uM; format: functional, Mus musculus; in short: as §1
L1210 [24] = assay: Spermidine(SPD) levels in L1210 cells after 48 hr of treatment with the compound at the dose of 0.75 uM; format: functional, Mus musculus; in short: as §1
L1210 [25] = assay: Spermine(SPM) levels in L1210 cells after 48 hr of treatment with the compound at the dose of 0.15 uM; format: functional, Mus musculus; in short: as §1
L1210 [26] = assay: Spermine(SPM) levels in L1210 cells after 48 hr of treatment with the compound at the dose of 0.75 uM; format: functional, Mus musculus; in short: as §1
L1210 [27] = assay: Putrescine(PUT) levels in L1210 cells after 48 hr of treatment with the compound at the dose of 2 uM; format: functional, Mus musculus; in short: as §1
L1210 [28] = assay: Spermidine(SPD) levels in L1210 cells after 48 hr of treatment with the compound at the dose of 2 uM; format: functional, Mus musculus; in short: as §1
L1210 [29] = assay: Spermine(SPM) levels in L1210 cells after 48 hr of treatment with the compound at the dose of 2 uM; format: functional, Mus musculus; in short: as §1
[30] = in the assay text read “1 uM” for “10 uM”

IC50 (L1210 [7]) [nM]	IC50 (L1210 [8]) [nM]	Activity [10]	Activity [12]	Compound	Ki (L1210 [9]) [nM]	Activity (L1210 [11])	Activity (L1210 [13])	Activity (L1210 [15])	Activity (L1210 [17])	other results
–	–	35	–	CCNC[C@@H](O)CNCCCNC[C@H](O)CNCC	–	–	–	–	–	–
–	–	61	–	CCNC[C@H](O)CNCCCNC[C@@H](O)CNCC	–	–	–	–	–	–
2000	60	17	52	CCNCC[C@H](O)CNCCCCNC[C@@H](O)CCNCC [IVOSPEMIN]	2400	114	3	4	53	Activity (L1210 [27]): 3; Activity (L1210 [28]): 11; Activity (L1210 [29]): 62

The remaining lines, values behind:

Compound	IC50 (L1210 [7]) [nM]	IC50 (L1210 [8]) [nM]	Activity [10]	Activity [12]	Ki (L1210 [9]) [nM]	Activity (L1210 [11])	Activity (L1210 [13])	Activity (L1210 [15])	Activity (L1210 [17])	other results
CCNCC[C@@H](O)CNCCCCNC[C@H](O)CCNCC	40000	80	55	68	1700	102	–	–	–	Activity (L1210 [1]): 4; Activity (L1210 [2]): 5; Activity (L1210 [3]): 13; Activity (L1210 [4]): 19; Activity (L1210 [5]): 104; Activity (L1210 [6]): 107
CCNCCCNCCCNCCCNCC [BIS(ETHYL)NORSPERMINE]	–	–	7	42	–	–	–	–	–	Activity (L1210 [13]; [30]): 66; Activity (L1210 [14]): 0; Activity (L1210 [15]; [30]): 46; Activity (L1210 [16]): 6; Activity (L1210 [17]; [30]): 94; Activity (L1210 [18]): 30; IC50 (L1210 [19]): 20000 nM; Activity (L1210 [20]): 1470
CCNCCCCNCCCCNCCCCNCC [DIETHYLHOMOSPERMINE]	–	–	7	41	–	110	3	1	57	Activity (L1210 [21]): 97; Activity (L1210 [22]): 49; Activity (L1210 [23]): 91; Activity (L1210 [24]): 40; Activity (L1210 [25]): 110; Activity (L1210 [26]): 101
